According to ChEMBL document CHEMBL1125165, “Inhibition of ornithine decarboxylase by the isomers of 1,4-dimethylputrescine” (J Med Chem, 1990):
Several values for one entry are separate records, joined by “and”; a condition that tells them apart may be missing. Equal values may be shown once. Values belong to the compound of their own block, whether it stands above or below them.

Key:
[1] = target: T1, Ornithine decarboxylase (Rattus norvegicus) (UniProt P09057); test: In vivo inhibitory activity against Ornithine Decarboxylase (ODC) in H-35 hepatoma cells; format: functional; parameters: unit not given here
T1 sequence (whole entry): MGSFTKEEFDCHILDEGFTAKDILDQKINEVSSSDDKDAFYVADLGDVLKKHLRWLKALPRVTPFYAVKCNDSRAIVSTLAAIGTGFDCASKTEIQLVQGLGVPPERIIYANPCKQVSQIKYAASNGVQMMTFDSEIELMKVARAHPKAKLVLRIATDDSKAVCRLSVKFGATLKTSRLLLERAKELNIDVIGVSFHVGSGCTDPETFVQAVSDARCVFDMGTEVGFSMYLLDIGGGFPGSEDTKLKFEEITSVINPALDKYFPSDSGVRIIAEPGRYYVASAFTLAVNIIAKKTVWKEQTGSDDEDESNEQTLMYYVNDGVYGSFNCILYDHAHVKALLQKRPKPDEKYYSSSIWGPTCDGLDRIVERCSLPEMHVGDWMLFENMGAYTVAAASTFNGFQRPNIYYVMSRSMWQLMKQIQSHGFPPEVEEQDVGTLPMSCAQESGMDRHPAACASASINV

Ornithine decarboxylase = target: T2, Ornithine decarboxylase (Rattus norvegicus, UniProt P09057); test: (§1) In vitro inhibitory activity against Ornithine Decarboxylase (ODC) isolated from the livers of thioactamide treated rats.; format: functional, tissue-based, Liver
T2 sequence (P09057 whole entry): T1 sequence (whole entry)
Summary of the method: (§2)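 ODC was partially purified from livers of rats injected with thioacetamide (100 mg/kg), with specific activity 0.2 nmol/min per mg protein. Activity was measured in vitro across inhibitor concentrations. Ki was obtained by replotting apparent Km against inhibitor concentration.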

[2] = target: T1, Ornithine decarboxylase (Rattus norvegicus); test: In vivo inhibitory activity against Ornithine Decarboxylase (ODC) in rats; format: functional, organism-based; parameters: concentration or dose not given beside the values
[3] = as §1; format: functional, tissue-based, Rattus norvegicus, Liver; summary of the method: as §2
Rattus norvegicus [4] = species on record: Rattus norvegicus; test: Effect on 1,4-Dimethylputrescine content of meso isomer Dexamethasone treated rats after 4 hour; format: functional
Summary of the method: (§3)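 Female Wistar rats (100-130 g) were pretreated with dexamethasone or thioacetamide, and the analogue was given ip in saline-buffered solution. Liver was sampled 1 h or 3-4 h later. Free polyamines and analogue were measured in perchloric extracts. Polyamines are expressed as % of the inducer-treated liver content. Analogue is expressed as % of the total injected per g liver (10 ± 0.5 μmol). Mean ± SD, three experiments in duplicate.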

Rattus norvegicus [5] = species on record: Rattus norvegicus; test: Effect on spermidine content of (+) isomer Dexamethasone treated rats after 4 hour; format: functional; summary of the method: as §3
Rattus norvegicus [6] = species on record: Rattus norvegicus; test: Effect on spermidine content of Dexamethasone treated rats.; format: functional; summary of the method: as §3
Rattus norvegicus [7] = species on record: Rattus norvegicus; test: Effect on 1,4-Dimethylputrescine content of (+) isomer Dexamethasone treated rats after 1 hour; format: functional; summary of the method: as §3
Rattus norvegicus [8] = species on record: Rattus norvegicus; test: Effect on putrescine content of Dexamethasone treated rats.; format: functional; summary of the method: as §3
Rattus norvegicus [9] = species on record: Rattus norvegicus; test: Effect on 1,4-Dimethylputrescine content of Thioacetamide treated rats after 1 hr; format: functional; summary of the method: as §3
Rattus norvegicus [10] = species on record: Rattus norvegicus; test: Effect on spermidine content of Thioacetamide treated rats after 1 hr; format: functional; summary of the method: as §3
Rattus norvegicus [11] = species on record: Rattus norvegicus; test: Effect on spermidine content of (-) isomer Dexamethasone treated rats after 1 hour; format: functional; summary of the method: as §3
Rattus norvegicus [12] = species on record: Rattus norvegicus; test: Effect on spermidine content of Thioacetamide treated rats after 3 hr; format: functional; summary of the method: as §3
Rattus norvegicus [13] = species on record: Rattus norvegicus; test: Effect on spermine content of (-) isomer Dexamethasone treated rats after 4 hour; format: functional; summary of the method: as §3
Rattus norvegicus [14] = species on record: Rattus norvegicus; test: Effect on spermidine content of Thioacetamide treated rats.; format: functional; summary of the method: as §3
Rattus norvegicus [15] = species on record: Rattus norvegicus; test: Effect on spermine content of (+) isomer Dexamethasone treated rats after 4 hour; format: functional; summary of the method: as §3
Rattus norvegicus [16] = species on record: Rattus norvegicus; test: Effect on 1,4-Dimethylputrescine content of (-) isomer Dexamethasone treated rats after 1 hour; format: functional; summary of the method: as §3
Rattus norvegicus [17] = species on record: Rattus norvegicus; test: Effect on putrescine content of Thioacetamide treated rats.; format: functional; summary of the method: as §3
Rattus norvegicus [18] = species on record: Rattus norvegicus; test: Effect on spermidine content of meso isomer Dexamethasone treated rats after 4 hour; format: functional; summary of the method: as §3
Rattus norvegicus [19] = species on record: Rattus norvegicus; test: Effect on 1,4-Dimethylputrescine content of (-) isomer Dexamethasone treated rats after 4 hour; format: functional; summary of the method: as §3
Rattus norvegicus [20] = species on record: Rattus norvegicus; test: Effect on spermine content of (+) isomer Dexamethasone treated rats after 1 hour; format: functional; summary of the method: as §3
Rattus norvegicus [21] = species on record: Rattus norvegicus; test: Effect on putrescine content of (-) isomer Dexamethasone treated rats after 1 hour; format: functional; summary of the method: as §3
Rattus norvegicus [22] = species on record: Rattus norvegicus; test: Effect on spermine content of (-) isomer Dexamethasone treated rats after 1 hour; format: functional; summary of the method: as §3
Rattus norvegicus [23] = species on record: Rattus norvegicus; test: Effect on putrescine content of meso isomer Dexamethasone treated rats after 4 hour; format: functional; summary of the method: as §3
Rattus norvegicus [24] = species on record: Rattus norvegicus; test: Effect on spermine content of meso isomer Dexamethasone treated rats after 1 hour; format: functional; summary of the method: as §3
Rattus norvegicus [25] = species on record: Rattus norvegicus; test: Effect on spermine content of Thioacetamide treated rats.; format: functional; summary of the method: as §3
Rattus norvegicus [26] = species on record: Rattus norvegicus; test: Effect on spermidine content of meso isomer Dexamethasone treated rats after 1 hour; format: functional; summary of the method: as §3
Rattus norvegicus [27] = species on record: Rattus norvegicus; test: Effect on 1,4-Dimethylputrescine content of meso isomer Dexamethasone treated rats after 1 hour; format: functional; summary of the method: as §3
Rattus norvegicus [28] = species on record: Rattus norvegicus; test: Effect on spermine content of Thioacetamide treated rats after 1 hr; format: functional; summary of the method: as §3
Rattus norvegicus [29] = species on record: Rattus norvegicus; test: Effect on spermine content of Thioacetamide treated rats after 3 hour; format: functional; summary of the method: as §3
Rattus norvegicus [30] = species on record: Rattus norvegicus; test: Effect on putrescine content of (+) isomer Dexamethasone treated rats after 4 hour; format: functional; summary of the method: as §3
Rattus norvegicus [31] = species on record: Rattus norvegicus; test: Effect on putrescine content of Thioacetamide treated rats after 3 hr; format: functional; summary of the method: as §3
Rattus norvegicus [32] = species on record: Rattus norvegicus; test: Effect on spermidine content of (+) isomer Dexamethasone treated rats after 1 hour; format: functional; summary of the method: as §3
Rattus norvegicus [33] = species on record: Rattus norvegicus; test: Effect on putrescine content of (+) isomer Dexamethasone treated rats after 1 hour; format: functional; summary of the method: as §3
Rattus norvegicus [34] = species on record: Rattus norvegicus; test: Effect on spermine content of Dexamethasone treated rats.; format: functional; summary of the method: as §3
Rattus norvegicus [35] = species on record: Rattus norvegicus; test: Effect on spermine content of Thioacetamide treated rats after 3 hr; format: functional; summary of the method: as §3
Rattus norvegicus [36] = species on record: Rattus norvegicus; test: Effect on 1,4-Dimethylputrescinecontent of (+) isomer Dexamethasone treated rats after 4 hour; format: functional; summary of the method: as §3
Rattus norvegicus [37] = species on record: Rattus norvegicus; test: Effect on 1,4-Dimethylputrescine content of Thioacetamide treated rats after 3 hr; format: functional; summary of the method: as §3
Rattus norvegicus [38] = species on record: Rattus norvegicus; test: Effect on putrescine content of meso isomer Dexamethasone treated rats after 1 hour; format: functional; summary of the method: as §3
Rattus norvegicus [39] = species on record: Rattus norvegicus; test: Effect on spermidine content of (-) isomer Dexamethasone treated rats after 4 hour; format: functional; summary of the method: as §3
Rattus norvegicus [40] = species on record: Rattus norvegicus; test: Effect on putrescine content of (-) isomer Dexamethasone treated rats after 4 hr; format: functional; summary of the method: as §3
Rattus norvegicus [41] = species on record: Rattus norvegicus; test: Effect on spermine content of meso isomer Dexamethasone treated rats after 4 hour; format: functional; summary of the method: as §3

Activity [1]: 85
Ki (Ornithine decarboxylase): 2.9 mM
Inhibition [2]: 76%
SMILES: CC(N)CC(C)CN (mixture of isomers)

Activity [1]: 90
Inhibition [2]: 93%
SMILES: CC(N)CCC(C)N (stereo unspecified) [listing 1 of 2 here]

Activity [1]: 96
Inhibition [2]: 98%
SMILES: CC(N)CCC(C)N (single isomer, unassigned; (+))

Activity [1]: 97
Inhibition [2]: 97%
SMILES: CC(N)CCC(C)N (single isomer, unassigned; (-))

Activity [1]: 75
Ki (Ornithine decarboxylase): 3.8 mM
Inhibition [2]: 70%
SMILES: CC(N)C(C)CCN (mixture of isomers)

Activity [1]: 91
Inhibition [2]: 96%
SMILES: CC(N)CCC(C)N (racemic)

The remaining lines, values behind:

SMILES: CC(CN)C(C)CN (mixture of isomers)
Ki [3]: 1 mM

SMILES: NCCCCN [PUTRESCINE]
Activity [1]: 90
Ki (Ornithine decarboxylase): 3.3 mM
Inhibition [2]: 55%

SMILES: CNCCCCNC
Activity [1]: 72
Inhibition [2]: 30%

SMILES: CC(N)CCC(C)N (stereo unspecified) [listing 2 of 2 here]
Polyamine content (Rattus norvegicus [4]): 50 nM/g
Polyamine content (Rattus norvegicus [5]): 850 nM/g
Polyamine content (Rattus norvegicus [6]): 2300 nM/g
Polyamine content (Rattus norvegicus [7]): 1800 nM/g
Polyamine content (Rattus norvegicus [8]): 980 nM/g
Polyamine content (Rattus norvegicus [9]): 2700 nM/g and 1850 nM/g and 2800 nM/g
Polyamine content (Rattus norvegicus [10]): 1870 nM/g and 1950 nM/g and 2800 nM/g
Polyamine content (Rattus norvegicus [11]): 1280 nM/g
Polyamine content (Rattus norvegicus [12]): 2400 nM/g and 1475 nM/g and 2500 nM/g
Polyamine content (Rattus norvegicus [13]): 2220 nM/g
Polyamine content (Rattus norvegicus [14]): 2680 nM/g
Polyamine content (Rattus norvegicus [15]): 1800 nM/g
Polyamine content (Rattus norvegicus [16]): 1640 nM/g
Polyamine content (Rattus norvegicus [17]): 1370 nM/g
Polyamine content (Rattus norvegicus [18]): 2280 nM/g
Polyamine content (Rattus norvegicus [19]): 40 nM/g
Polyamine content (Rattus norvegicus [20]): 1930 nM/g
Polyamine content (Rattus norvegicus [21]): 100 nM/g
Polyamine content (Rattus norvegicus [22]): 2240 nM/g
Polyamine content (Rattus norvegicus [23]): 890 nM/g
Polyamine content (Rattus norvegicus [24]): 2060 nM/g
Polyamine content (Rattus norvegicus [25]): 2400 nM/g
Polyamine content (Rattus norvegicus [26]): 1920 nM/g
Polyamine content (Rattus norvegicus [27]): 1640 nM/g
Polyamine content (Rattus norvegicus [28]): 2600 nM/g and 2500 nM/g and 2350 nM/g
Polyamine content (Rattus norvegicus [29]): 2600 nM/g
Polyamine content (Rattus norvegicus [30]): 660 nM/g
Polyamine content (Rattus norvegicus [31]): 290 nM/g and 510 nM/g and 410 nM/g
Polyamine content (Rattus norvegicus [32]): 2180 nM/g
Polyamine content (Rattus norvegicus [33]): 60 nM/g
Polyamine content (Rattus norvegicus [34]): 2170 nM/g
Polyamine content (Rattus norvegicus [35]): 3000 nM/g and 2350 nM/g
Polyamine content (Rattus norvegicus [36]): 400 nM/g
Polyamine content (Rattus norvegicus [37]): 1550 nM/g and 900 nM/g and 1150 nM/g
Polyamine content (Rattus norvegicus [38]): 160 nM/g
Polyamine content (Rattus norvegicus [39]): 2080 nM/g
Polyamine content (Rattus norvegicus [40]): 580 nM/g
Polyamine content (Rattus norvegicus [41]): 2250 nM/g

SMILES: CN(C)CCCCN
Activity [1]: 68
Ki (Ornithine decarboxylase): 3 mM
Inhibition [2]: 60%
